Sampled rows, rich in hits. Any-hit rate of the full collection: about 1.9%.
UCH37 inh = blocks the human deubiquitinase UCH37 | Q9Y5K5 | purified proteasome/UCH37, Ub-AMC cleavage fluorescence | inhibition, % (test concentration not listed) | 330,000 tested, 0.33% active | AID 588478;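 active = mean inhibition over replicate wells above about 20%, limit read from the data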;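 also: 0% = compound-free wells with enzyme and 100% = wells lacking proteasome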
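Material: Human UCH37 enzyme supplied as purified proteasome complex | Schedule: 30 min preincubation with enzyme, 25 min cleavage at room temperature | Detection: AMC fluorescence 355/460 nm | Measure: % inhibition of Ub-AMC cleavage fluorescence | Controls: Wells without proteasome as full block, compound-free enzyme plus substrate as uninhibited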
NR1D1 modulator = modulators of human Rev-erb alpha DNA binding. activity, % at 10 µM. Rev-erbα–FITC-DNA binding, fluorescence polarization, 90 min. 370,000 tested, 0.79% active. AID 1259318. P20393;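 active = activity above about 14%, limit read from the data; passing the limit was not always enough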;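 also: 0% = DMSO wells with 35 nM protein and 100% = DMSO wells with 750 nM protein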
Target sequence (P20393 whole entry, looked up): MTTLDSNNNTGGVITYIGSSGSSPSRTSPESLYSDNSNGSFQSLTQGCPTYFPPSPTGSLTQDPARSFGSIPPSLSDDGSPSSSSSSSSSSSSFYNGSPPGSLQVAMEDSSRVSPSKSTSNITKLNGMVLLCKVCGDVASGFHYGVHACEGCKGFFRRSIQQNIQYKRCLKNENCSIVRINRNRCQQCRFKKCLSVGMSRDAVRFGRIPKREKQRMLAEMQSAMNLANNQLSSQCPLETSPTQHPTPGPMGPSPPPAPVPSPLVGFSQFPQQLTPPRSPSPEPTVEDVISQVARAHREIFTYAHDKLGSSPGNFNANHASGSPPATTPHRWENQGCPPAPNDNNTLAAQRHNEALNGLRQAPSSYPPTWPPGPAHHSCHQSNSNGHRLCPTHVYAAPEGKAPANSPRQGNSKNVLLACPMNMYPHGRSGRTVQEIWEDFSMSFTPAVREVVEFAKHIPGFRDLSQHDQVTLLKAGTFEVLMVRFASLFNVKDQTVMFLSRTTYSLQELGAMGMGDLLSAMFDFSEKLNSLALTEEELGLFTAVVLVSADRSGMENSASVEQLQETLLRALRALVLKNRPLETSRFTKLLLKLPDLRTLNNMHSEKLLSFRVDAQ
PG9 Ab binder = binds the HIV-1 gp120 antibody PG9; TR-FRET gp120-PG9 antibody binding; inhibition, % at 6.7 µM; 360,000 tested, 0.43% active; AID 624416; in the data active = inhibition above about 8.5%
CR mimetic SO = lowers age-related superoxide in aged yeast cells; S. cerevisiae aged cells, superoxide DHE fluorescence; stronger effect = lower value; 330,000 tested, 0.18% active; superoxide response (% of plate mean), % at 10 µM;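 active = superoxide response under a set limit, about three screen SD below normal, cut at about 65% in these data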;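 also: yeast aged for seven days with compound at 30 °C before DHE staining; 100% = average MFI of all compound-treated wells on the plate with controls excluded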
Rce1 inhib = yeast Ras-converting enzyme inhibition. Q03530. yeast membranes, quenched prenylated peptide cleavage fluorescence. calls only. 290,000 tested, 0.27% active;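 active = fall in fluorescence gain of 50% or more versus controls, with final raw signal at or below 3038400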;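 also: plate controls were neutral control wells for no effect and wells lacking membranes for full effect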
beta cell repl = induces beta-cell replication in MIN6 cells; MIN6 cells proliferation, ATPlite luminescence, 48 h; cells starved in 0.2% serum; 100% = growth in 10% serum; proliferation, % at 10 µM; 330,000 tested, 0.29% active; AID 2380;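 active = compounds whose signal lies at least 3.5 SD above the mean of all wells on their plate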;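 also: 0% = DMSO-treated cells in low-serum medium and 100% = 10% serum control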
NR1D1 mod conf = Rev-erb alpha (human) modulation, hit confirmation; Rev-erb alpha FITC-DNA binding, fluorescence polarization, 90 min; shares compounds with NR1D1 modulator; activation, % at 25 µM; 3,000 tested, 61% active;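 active = activation at or above a set limit, or at least 3 SD above the negative control mean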;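 also: 0% = 35 nM protein with DMSO and 100% = 750 nM protein high control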
RORg DNA counter = RORgamma DNA-binding activity, dose-response counter-screen | shares compounds with NR1D1 modulator | purified RORgamma protein-FITC-DNA binding, fluorescence polarization | IC50, µM | 910 tested, 8% active;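 active = Compounds whose fitted half-maximal concentration for disrupting protein-DNA binding is below 10 micromolar; the record names Rev-erb in its text, so the target is in doubt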
An asterisk follows results filed as active; i = inactive; nt = no result shown.

SMILES	UCH37 inh	NR1D1 modulator	PG9 Ab binder	CR mimetic SO	Rce1 inhib	beta cell repl	NR1D1 mod conf	others
COc1cccc(N(CC(=O)NN=C(C)c2cccs2)S(C)(=O)=O)c1	2.2	nt	nt	nt	nt	nt	nt
CC(CC(=O)Nc1cccc2c1CCCC2)=NNC=O	1.4	nt	nt	nt	nt	nt	nt
COc1ccc2cc(CCN3C(=O)c4ccccc4C3=O)c(=O)[nH]c2c1	-51.4	27.7*	0.6	104.4	i	-2.9	20.1*
Brc1ccc(-c2nc3ccc(Br)cn3c2Cc2ccccc2)cc1	nt	26.0*	7.0	nt	nt	nt	15.7*
COc1ccccc1/C=C/C=NNC(=O)c1ccco1	-12.0	nt	nt	nt	nt	nt	nt
O=C(Nc1nc(-c2ccc3c(c2)Cc2ccccc2-3)cs1)c1ccccc1	-28.1	50.0*	-2.6	103.2	i	0.8	14.0
O=C1C=C(N2CCCCCC2)C2(CCCCC2)O1	3.0	-0.2	-1.1	105.2	i	4.7	nt
O=S(=O)(NN=Cc1c(F)cccc1Cl)c1ccc(Cl)cc1	2.4	nt	nt	nt	nt	nt	nt
Cc1coc(NC(=O)CSc2nc(-c3ccc(Cl)cc3)cc(C(F)(F)F)c2C#N)n1	-127.4	78.2*	0.2	97.5	i	-2.5	66.2*	RORg DNA counter=>40
COc1cccc(N=Nc2c(=O)[nH]n3c(C)cc(C)nc23)c1	8.2	13.3	-13.1	91.1	i	-2.8	nt
Cc1ccc(C)c(-c2csc(NN=Cc3ccco3)n2)c1	-0.8	nt	nt	nt	nt	nt	nt
CC(=O)CSc1nc2cc3c(cc2cc1C#N)OCCO3	-1.5	20.2*	-6.7	102.3	i	-4.1	19.7*
Fc1ccc(CSc2ncnc3c2oc2ccccc23)cc1	0.0	289.9*	2.0	102.7	nt	nt	283.8*	RORg DNA counter=>40
CC1(C(=O)NS(=O)(=O)c2cccc(Cl)c2)CCN1C(=O)CC1CC1 (stereo not given)	nt	-3.4	0.3	nt	nt	nt	nt
Cc1c(C(=O)NN=CC(C)C)[nH]c2ccc([N+](=O)[O-])cc12	7.7	nt	nt	nt	nt	nt	nt
CC(/C=C/c1ccccc1)=NNC(=O)c1cc(C)[nH]n1	9.1	nt	nt	nt	nt	nt	nt
CCCOc1ccc(Br)cc1C=NNC(=O)c1cc(OC)c(OC)c(OC)c1	4.7	nt	nt	nt	nt	nt	nt
Cn1c2ccccc2c2cc(C(=O)O)ccc21	-1.8	2.0	1.4	137.9	i	1.8	nt
Clc1cccc2sc(-c3nnc(-c4ccccc4)o3)c(Cl)c12	-47.0	37.9*	1.0	98.8	i	-2.8	31.0*
CCOC(=O)c1c(C)nc(C)c(C(=O)OCC)c1-c1ccc(OC)cc1	0.9	0.9	-0.9	87.5	i	-2.4	nt
Cc1cc(Br)c2nc(-c3cccc(Br)c3)c(Cc3cccc(Cl)c3)n2c1	nt	18.1*	6.1	nt	nt	nt	6.9
COc1ccc(Cl)cc1-c1cc(C(=O)Nc2ccc(F)cc2)[nH]n1	nt	66.6*	0.1	nt	nt	nt	48.0*	RORg DNA counter=>40
CC(=NNC(=O)Cc1ccccc1)c1ccc(Cl)s1	3.5	nt	nt	nt	nt	nt	nt
COC(=O)C/C=C/[C@@H](C)[C@@H](C=NOC[C@H]1O[C@H](c2ccccc2)C=C[C@@H]1Oc1ccc(OC)cc1)NS(=O)(=O)c1ccc(C)cc1	1.7	nt	nt	nt	nt	nt	nt
CCNC(=O)NC(=O)C(C)OC(=O)c1oc2ccc(OC)cc2c1C (stereo not given)	-22.0	23.4*	1.2	103.1	i	-2.7	12.4
SMILES	UCH37 inh	NR1D1 modulator	PG9 Ab binder	CR mimetic SO	Rce1 inhib	beta cell repl	NR1D1 mod conf	others
O=C(CSc1nc2ccccc2c(=O)n1-c1ccc(F)cc1)Nc1ccc(N2CCOCC2)cc1	3.7	-4.6	-0.3	111.5	i	-0.1	nt
COc1nc(-c2ccc(C)cc2)ccc1-c1noc(-c2ccco2)n1	-21.3	0.1	0.6	112.7	i	-1.1	nt
CC(=O)N(C(C)=O)N1C(=O)c2cccc3c(N4CCOCC4)ccc(c23)C1=O	2.4	17.3*	-5.5	105.7	i	-2.8	17.5
COc1ccc2cc(C(=O)COC(=O)COc3ccc4c(C)cc(=O)oc4c3)ccc2c1	-35.2	85.2*	0.6	117.0	i	0.0	52.3*	RORg DNA counter=>40
N#Cc1cc2cc3c(cc2nc1SCC(=O)N1CCCC1)OCCO3	-9.2	nt	nt	99.7	i	-1.6	nt
Cc1ccnc(NC(=O)CNC(=O)c2sc3ccccc3c2Cl)c1	nt	35.2*	5.5	112.0	i	0.1	6.2
Cc1cc(C)c(NC(=O)CSc2nc(COc3ccccc3)nc3ccccc23)c(C)c1	5.0	54.8*	-0.4	91.8	i	-3.2	47.2*	RORg DNA counter=>40
Cc1cccc2cc(C#N)c(NCCNC(=O)NC3CCCCC3)nc12	-48.1	62.2*	1.1	101.8	i	1.9	31.2*	RORg DNA counter=>40
Cc1ccccc1-c1nnn(CC(=O)NCc2ccc3c(c2)OCO3)n1	0.4	0.4	1.1	95.8	i	-0.3	nt
COCCCn1c(C(=O)NCCC2=CCCCC2)cc2c(=O)n3cccc(C)c3nc21	-366.7	62.3*	1.0	118.9	i	4.9	39.9*	RORg DNA counter=>40
CCC(=O)c1ccc(-c2ccccc2)cc1	-5.0	7.2	-0.3	104.1	i	-3.8	nt
COc1ccc2oc(C(=O)OC(C)C(=O)N(C)c3ccccc3)c(C)c2c1 (stereo not given)	-30.9	-3.1	-1.1	100.3	i	0.2	nt
COc1ccc(Oc2nnc(-c3ccc(C)cc3)c3ccccc23)cc1	1.1	26.8*	1.6	99.7	i	-1.2	14.6
COc1ccc(NC(=O)c2sc3ncn(CC(=O)N4CCN(c5ccccn5)CC4)c(=O)c3c2C)c(OC)c1	-42.6	47.7*	0.5	111.4	i	1.4	13.5
Cc1ccc(N2C(=O)[C@@H]3[C@H](C2=O)[C@H]2C=CC=NN2[C@@H]3C(=O)Nc2ccc(Cl)cc2)cc1	2.8	-5.9	-1.5	105.1	i	-2.0	nt
Cc1ccc(S(=O)(=O)N(C)c2ccc(OCC(=O)Nc3nc4c(ccc5ccccc54)s3)cc2)cc1	-0.1	24.4*	-2.0	90.2	i	0.0	26.9*
O=C(Cn1nnc(-c2ccccc2)n1)NN=Cc1cc([N+](=O)[O-])c(Cl)cc1Cl	2.3	nt	nt	nt	nt	nt	nt
C=CCn1c(=O)c(C(=O)NCCc2ccc(Cl)cc2)c(O)c2cc(OC)c(OC)cc21	-175.7	28.9*	-0.3	95.8	i	-2.8	3.8
COC(=O)c1ccc(C=NOCC(=O)NCc2ccc(F)cc2)cc1	1.3	nt	nt	nt	nt	nt	nt
COC(=O)Cn1c(=NC(=O)c2cc(OC)cc(OC)c2)sc2cc(OC)ccc21	i	31.2*	1.8	82.2	i	1.1	4.8
O=[N+]([O-])c1cccc(-c2cc(C(F)(F)F)n3nc(-c4ccccc4)cc3n2)c1	-3.9	9.9	-1.7	122.3	i	-2.9	nt
CCc1cc2cc3c(cc2nc1SCC(=O)Nc1nccs1)OCO3	5.0	224.8*	14.5*	92.9	i	-0.1	122.5*	RORg DNA counter=>40
COc1ccc(C)c2sc(=NC(=O)C(C)C)n(C)c12	3.7	158.4*	0.6	119.0	i	-1.9	10.7*
COc1cc2c(cc1OC)C(SC)=NC1(CCCC1)C2	1.4	3.3	-1.2	97.3	nt	-5.8	nt
CCOC(=O)CC(C)=NNC(=O)COc1ccccc1C	7.5	nt	nt	nt	nt	nt	nt

Compound activity from PubChem.
